Assays:
Type in all cases: functional
MOLT-4 = experiment: Antitumor activity against human MOLT4 cells after 48 hrs by SRB assay; settings: MOLT-4, 48 h
How it was run: (§1)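 NCI 60-cell-line secondary screen. Cells were exposed continuously to drug for 48 h at five concentration levels (100, 10, 1.0, 0.1 and 0.01). Growth was estimated by sulforhodamine B protein staining. GI50 is the concentration giving a 50% reduction in net protein increase versus untreated control cells over the incubation. TGI (total growth inhibition) and LC50 (50% cell kill) were also derived.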

SF-268 = experiment: Antitumor activity against human SF268 cells after 48 hrs by SRB assay; settings: SF-268, 48 h; how it was run: as §1
SW-620 = experiment: Antitumor activity against human SW620 cells after 48 hrs by SRB assay; settings: SW-620, 48 h
How it was run: (§2)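 NCI 60-cell-line secondary screen. Continuous 48 h exposure at five concentration levels. Cell growth estimated by sulforhodamine B protein staining. GI50 taken as the concentration giving 50% reduction in net protein increase relative to untreated control cells over the incubation. TGI (total growth inhibition) and LC50 (50% cell kill) were also derived.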

BT-549 = experiment: Antitumor activity against human BT549 cells after 48 hrs by SRB assay; settings: BT-549, 48 h; how it was run: as §1
MDA-MB-468 = experiment: Antitumor activity against human MDA-MB-468 cells after 48 hrs by SRB assay; settings: MDA-MB-468, 48 h; how it was run: as §1
TK-10 = experiment: Antitumor activity against human TK10 cells after 48 hrs by SRB assay; settings: TK-10, 48 h; how it was run: as §2
SF-539 = experiment: Antitumor activity against human SF539 cells after 48 hrs by SRB assay; settings: SF-539, 48 h; how it was run: as §1
OVCAR-4 = experiment: Antitumor activity against human OVCAR4 cells after 48 hrs by SRB assay; settings: OVCAR-4, 48 h; how it was run: as §1
NCI-H322M = experiment: Antitumor activity against human NCI-H322M cells after 48 hrs by SRB assay; how it was run: as §1
NCI-H23 = experiment: Antitumor activity against human NCI-H23 cells after 48 hrs by SRB assay; settings: NCI-H23, 48 h; how it was run: as §1
RPMI-8226 = experiment: Antitumor activity against human RPMI8226 cells after 48 hrs by SRB assay; settings: RPMI-8226, 48 h; how it was run: as §1
HCC 2998 = experiment: Antitumor activity against human HCC2998 cells after 48 hrs by SRB assay; settings: HCC 2998, 48 h
How it was run: (§3)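 NCI 60-cell-line secondary screen: continuous drug exposure for 48 h at five concentration levels (100, 10, 1.0, 0.1 and 0.01). Cell growth was estimated by sulforhodamine B (SRB) protein staining. GI50 is the concentration giving a 50% reduction in net protein increase relative to untreated control cells during the incubation. TGI and LC50 were derived from the same data.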

786-0 = experiment: Antitumor activity against human 786-0 cells after 48 hrs by SRB assay; settings: 786-0, 48 h; how it was run: as §1
HL-60(TB) = experiment: Antitumor activity against human HL-60(TB) cells after 48 hrs by SRB assay; settings: HL-60, 48 h; how it was run: as §3
SK-MEL-28 = experiment: Antitumor activity against human SK-MEL-28 cells after 48 hrs by SRB assay; settings: SK-MEL-28, 48 h; how it was run: as §1
HOP-62 = experiment: Antitumor activity against human HOP62 cells after 48 hrs by SRB assay; settings: HOP-62, 48 h; how it was run: as §1
KM12 = experiment: Antitumor activity against human KM12 cells after 48 hrs by SRB assay; settings: KM12, 48 h; how it was run: as §1
CAKI-1 = experiment: Antitumor activity against human Caki1 cells after 48 hrs by SRB assay; settings: CAKI-1, 48 h; how it was run: as §1
EKVX = experiment: Antitumor activity against human EKVX cells after 48 hrs by SRB assay; how it was run: as §1
K562 = experiment: Antitumor activity against human K562 cells after 48 hrs by SRB assay; settings: K562, 48 h; how it was run: as §1
LOX IMVI = experiment: Antitumor activity against human LOXIMVI cells after 48 hrs by SRB assay; how it was run: as §1
NCI-H460 = experiment: Antitumor activity against human NCI-H460 cells after 48 hrs by SRB assay; settings: NCI-H460, 48 h; how it was run: as §1
COLO 205 = experiment: Antitumor activity against human COLO205 cells after 48 hrs by SRB assay; settings: COLO 205, 48 h; how it was run: as §1
RXF 393 = experiment: Antitumor activity against human RXF393 cells after 48 hrs by SRB assay; settings: RXF 393, 48 h; how it was run: as §1
HCT-15 = experiment: Antitumor activity against human HCT15 cells after 48 hrs by SRB assay; settings: HCT-15, 48 h; how it was run: as §1
SNB-19 = experiment: Antitumor activity against human SNB19 cells after 48 hrs by SRB assay; settings: SNB-19, 48 h; how it was run: as §1
SK-MEL-5 = experiment: Antitumor activity against human SK-MEL-5 cells after 48 hrs by SRB assay; settings: SK-MEL-5, 48 h; how it was run: as §1
SK-OV-3 = experiment: Antitumor activity against human SKOV3 cells after 48 hrs by SRB assay; settings: SK-OV-3, 48 h; how it was run: as §1
UACC-62 = experiment: Antitumor activity against human UACC62 cells after 48 hrs by SRB assay; settings: UACC-62, 48 h; how it was run: as §2
[1] = read-out: LC50 (the source's name)

Which results are given for `COC(=O)c1ccc2c(c1)nc(-c1ccc(Cl)cc1)n2-c1cc(C(C)(C)C)[nH]n1`?
GI50 (MOLT-4): 5.48 µM; LC50 (50% net cell kill) (MOLT-4): > 100 µM; TGI (MOLT-4): > 100 µM; GI50 (SF-268): 3.29 µM; TGI (SF-268): 17.8 µM; CC50 (SF-268; [1]): > 100 µM; GI50 (SW-620): 3.24 µM; TGI (SW-620): > 100 µM; CC50 (SW-620; [1]): > 100 µM; GI50 (BT-549): 3.35 µM; TGI (BT-549): 11.2 µM; CC50 (BT-549; [1]): 0.595 µM; GI50 (MDA-MB-468): 2.4 µM; TGI (MDA-MB-468): 7.98 µM; CC50 (MDA-MB-468; [1]): > 100 µM; GI50 (TK-10): 6.94 µM; TGI (TK-10): > 100 µM; CC50 (TK-10; [1]): > 100 µM; GI50 (SF-539): 2.54 µM; TGI (SF-539): 8.95 µM; CC50 (SF-539; [1]): 0.521 µM; GI50 (OVCAR-4): 3.4 µM; TGI (OVCAR-4): > 100 µM; CC50 (OVCAR-4; [1]): > 100 µM; GI50 (NCI-H322M): 10.4 µM; LC50 (50% cell kill) (NCI-H322M): > 100 µM; TGI (NCI-H322M): 86.4 µM; GI50 (NCI-H23): 3.42 µM; LC50 (50% cell kill) (NCI-H23): > 100 µM; TGI (NCI-H23): 36 µM; GI50 (RPMI-8226): 3.93 µM; TGI (RPMI-8226): 19 µM; CC50 (RPMI-8226; [1]): > 100 µM; GI50 (HCC 2998): 3.9 µM; TGI (HCC 2998): 19.8 µM; CC50 (HCC 2998; [1]): > 100 µM; GI50 (786-0): 3.62 µM; TGI (786-0): 32 µM; CC50 (786-0; [1]): > 100 µM; GI50 (HL-60(TB)): 4.03 µM; LC50 (HL-60(TB)): > 100 µM; TGI (HL-60(TB)): 11.2 µM; GI50 (SK-MEL-28): 3.38 µM; TGI (SK-MEL-28): 15.5 µM; CC50 (SK-MEL-28; [1]): 0.552 µM; GI50 (HOP-62): 3.41 µM; LC50 (concentration giving 50% cell kill) (HOP-62): > 100 µM; TGI (HOP-62): 21 µM; GI50 (KM12): 2.12 µM; TGI (KM12): 6.07 µM; CC50 (KM12; [1]): > 100 µM; GI50 (CAKI-1): 2.25 µM; TGI (CAKI-1): 12.8 µM; CC50 (CAKI-1; [1]): > 100 µM; GI50 (EKVX): 3.06 µM; LC50 (50% cell kill) (EKVX): > 100 µM; TGI (EKVX): > 100 µM; GI50 (K562): 4.2 µM; TGI (K562): > 100 µM; CC50 (K562; [1]): > 100 µM; GI50 (LOX IMVI): 3.7 µM; TGI (LOX IMVI): 14.5 µM; CC50 (LOX IMVI; [1]): 0.429 µM; GI50 (NCI-H460): 2.95 µM; TGI (NCI-H460): 8.81 µM; CC50 (NCI-H460; [1]): > 100 µM; GI50 (COLO 205): 2.29 µM; TGI (COLO 205): 6.04 µM; CC50 (COLO 205; [1]): 0.463 µM; GI50 (RXF 393): 1.57 µM; TGI (RXF 393): 5.77 µM; CC50 (RXF 393; [1]): 0.569 µM; GI50 (HCT-15): 4.36 µM; LC50 (50% cell kill) (HCT-15): > 100 µM; TGI (HCT-15): > 100 µM; GI50 (SNB-19): 4.31 µM; TGI (SNB-19): > 100 µM; CC50 (SNB-19; [1]): > 100 µM; GI50 (SK-MEL-5): 2.02 µM; TGI (SK-MEL-5): 5.1 µM; CC50 (SK-MEL-5; [1]): 0.186 µM; GI50 (SK-OV-3): 3.71 µM; TGI (SK-OV-3): 31 µM; CC50 (SK-OV-3; [1]): > 100 µM; GI50 (UACC-62): 2.01 µM; TGI (UACC-62): 7.78 µM; CC50 (UACC-62; [1]): 0.463 µM

— ChEMBL document CHEMBL1821569, “Synthesis of novel 1,2,5-trisubstituted benzimidazoles as potential antitumor agents” (2011)
